Source: ChEMBL document CHEMBL4842330, “New nimesulide derivatives with amide/sulfonamide moieties: Selective COX-2 inhibition and antitumor effects” (Eur J Med Chem, 2021)
Active and inactive are the calls of the source. The calls are words filed in the database; no cut-off is given here.

Key:
MCF7 [1] = assay: Cytotoxicity against human MCF7 cells assessed as cell viability at 100 uM after 48 hrs by MTT assay relative to control; type: functional; conditions: read-out: Activity
Summary of the method: (§1)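 Cells in exponential growth were seeded at 5 × 10⁴ cells/mL, held 24 h at 37 °C, then exposed to compound for 48 h. MTT was added to 1 mg/mL final for 2 h. Formazan was dissolved in DMSO and read at 570 nm, with 620 nm background subtraction. Final DMSO ≤1.0%; viability reported as percentage of control.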

PC-3 [2] = assay: Cytotoxicity against human PC-3 cells assessed as cell viability at 100 uM after 48 hrs by MTT assay relative to control; type: functional; conditions: read-out: Activity; summary of the method: as §1
HT-29 [3] = assay: Cytotoxicity against human HT-29 cells assessed as cell viability at 100 uM after 48 hrs by MTT assay relative to control; type: functional; conditions: read-out: Activity; summary of the method: as §1
PC-3 [4] = assay: Cytotoxicity against human PC-3 cells assessed as inhibition of cell growth after 48 hrs by SRB assay; type: functional, cell-based; conditions: PC-3, 48 h
Summary of the method: (§2)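 Cells seeded at 5 × 10⁴ cells/mL were held 24 h, then treated 48 h across final concentrations of 0–200 µM. They were fixed with 10% TCA for 1 h at 4 °C and stained with 0.04% SRB for 30 min. Bound dye was washed with 1% acetic acid, solubilised in 10 mM Tris base (pH 10.5) and read at 565 nm. IC50 derived from concentration–response curves.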

HUVEC = assay: Cytotoxicity against human HUVEC cells assessed as inhibition of cell growth after 48 hrs by SRB assay; type: cell-based; summary of the method: as §2
MCF7 [5] = assay: Cytotoxicity against human MCF7 cells assessed as inhibition of cell growth after 48 hrs by SRB assay; type: functional, cell-based; conditions: MCF7, 48 h; summary of the method: as §2
HT-29 [6] = assay: Cytotoxicity against human HT-29 cells assessed as inhibition of cell growth after 48 hrs by SRB assay; type: functional, cell-based; conditions: HT-29, 48 h; summary of the method: as §2
MCF7 [7] = assay: Induction of apoptosis in human MCF7 cells assessed as increase in BAX/Bcl-2 ratio at 10 to 25 uM measured after 24 hrs by Western blot analysis; conditions: dose 10-25 µM
MCF7 [8] = assay: Induction of apoptosis in human MCF7 cells assessed as upregulation of BAX protein expression measured after 24 hrs by Western blot analysis; type: functional, cell-based
Summary of the method: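 MCF-7 cells seeded at 1 × 10⁶ cells/mL were exposed to compound for 24 h and lysed in RIPA buffer. Lysates were quantified by BCA, equally loaded, and run on a 12% SDS gel with 4% stacking gel. Blots were probed at 4 °C for BAX, BCL-2 and β-actin, then with HRP secondary, and detected by chemiluminescence. Band densitometry reported as relative change versus control.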

MCF7 [9] = assay: Inhibition of colony formation in human MCF7 cells assessed as decrease in colonies incubated for 14 days by crystal violet staining based clonogenic assay; type: functional, cell-based; conditions: time 14.0 day
Summary of the method: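 MCF-7 cells seeded at 5 × 10² per well were allowed to attach for 24 h. Compound was then applied at increasing concentrations, with medium and compound renewed every 2 days for 14 days. Colonies were fixed in 75% methanol/25% acetic acid for 30 min, stained with 0.5% crystal violet for 30 min, and counted.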

MCF7 [10] = assay: Induction of apoptosis in human MCF7 cells assessed as downregulation of Bcl-2 protein expression at 10 to 25 uM measured after 24 hrs by Western blot analysis; conditions: dose 10-25 µM
[11] = Inhibition of LPS-induced IL-1 beta mRNA expression in mouse RAW264.7 cells at 50 uM by RT-qPCR analysis relative to control; type: functional
Summary of the method: (§3)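 RAW264.7 cells were kept in high-glucose DMEM with 10% FBS. They were treated with compound alongside LPS stimulation. iNOS, TNF-α and IL-1β mRNA were quantified by qPCR using TaqMan probes, with β-actin as housekeeping gene, and expressed relative to LPS control. Final DMSO ≤1.0%.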

[12] = Inhibition of LPS-induced IL-1 beta mRNA expression in mouse RAW264.7 cells at 20 uM by RT-qPCR analysis relative to control; type: functional; summary of the method: as §3
RAW264.7 [13] = assay: Inhibition of LPS-induced NO release in mouse RAW264.7 cells at 20 uM when treated with compound and LPS simultaneously measured after 24 hrs by Griess reagent based assay relative to control; type: functional
Summary of the method: (§4)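 RAW264.7 cells were plated at 4 × 10⁵ cells/mL in phenol-free medium and left 24 h. They then received compound together with LPS (1 µg/mL) for 24 h. Nitrite in supernatants was measured by the Griess reaction and normalised to BCA total protein of viable cells. 1400W at 20 µM served as positive control.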

THP-1 [14] = assay: Antiinflammatory activity in LPS-stimulated human THP-1 cells assessed as suppression of PGE2 release at 50 uM incubated for 24 hrs by ELISA relative to control; type: functional
Summary of the method: (§5)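 THP-1 monocytes were differentiated with PMA (10 ng/mL, 24 h) and rested 24 h PMA-free. They were then given compound alongside 1 µg/mL LPS for 24 h. PGE₂ in supernatants was measured by ELISA and normalised to the BCA total protein of viable cells. Final DMSO ≤1.0%; at least three independent biological replicates.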

RAW264.7 [15] = assay: Inhibition of LPS-induced NO release in mouse RAW264.7 cells at 50 uM when treated with compound and LPS simultaneously measured after 24 hrs by Griess reagent based assay relative to control; type: functional; summary of the method: as §4
THP-1 [16] = assay: Antiinflammatory activity in LPS-stimulated human THP-1 cells assessed as suppression of COX-2 mRNA expression at 100 uM incubated for 24 hrs by ELISA relative to control; type: functional; conditions: in the assay text read “by qPCR” for “by ELISA”
Summary of the method: (§6)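 THP-1 monocytes plated at 1 × 10⁶ cells/mL, differentiated with 10 ng/mL PMA for 24 h, then rested 24 h in PMA-free medium. Cells were treated with compound and LPS stimulation. COX mRNA was quantified by qPCR with TaqMan probes against β-actin as housekeeping gene. Compound stocks in DMSO, final DMSO ≤1.0%.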

THP-1 [17] = assay: Antiinflammatory activity in LPS-stimulated human THP-1 cells assessed as suppression of PGE2 release at 100 uM incubated for 24 hrs by ELISA relative to control; type: functional; summary of the method: as §5
[18] = Inhibition of LPS-induced TNF alpha mRNA expression in mouse RAW264.7 cells at 20 uM by RT-qPCR analysis relative to control; type: functional; summary of the method: as §3
[19] = Inhibition of LPS-induced TNF alpha mRNA expression in mouse RAW264.7 cells at 50 uM by RT-qPCR analysis relative to control; type: functional; summary of the method: as §3
[20] = target: T1, Prostaglandin G/H synthase 2 (Homo sapiens) (UniProt P35354); assay: Inhibition of human recombinant COX-2 at 1 uM using arachidonic acid as substrate preincubated for 10 mins followed by substrate addition relative to control
T1 sequence (whole entry): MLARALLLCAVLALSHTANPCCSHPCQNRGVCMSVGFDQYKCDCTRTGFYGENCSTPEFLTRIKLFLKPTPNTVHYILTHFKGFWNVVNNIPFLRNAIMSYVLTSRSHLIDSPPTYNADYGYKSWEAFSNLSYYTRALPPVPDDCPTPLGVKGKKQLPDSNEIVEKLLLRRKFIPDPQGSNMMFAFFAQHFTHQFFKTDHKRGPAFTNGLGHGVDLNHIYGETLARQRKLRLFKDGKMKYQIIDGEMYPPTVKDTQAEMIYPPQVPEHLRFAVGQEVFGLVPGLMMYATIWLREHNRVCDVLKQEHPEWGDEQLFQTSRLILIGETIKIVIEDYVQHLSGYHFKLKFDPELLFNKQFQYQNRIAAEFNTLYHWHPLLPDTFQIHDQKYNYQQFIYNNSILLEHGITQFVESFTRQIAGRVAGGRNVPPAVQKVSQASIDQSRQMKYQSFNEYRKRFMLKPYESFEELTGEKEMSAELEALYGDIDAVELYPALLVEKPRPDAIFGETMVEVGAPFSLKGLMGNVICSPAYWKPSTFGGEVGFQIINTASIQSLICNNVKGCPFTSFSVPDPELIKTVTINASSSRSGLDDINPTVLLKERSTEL

[21] = target: COX-1 (Prostaglandin G/H synthase 1) (Homo sapiens, UniProt P23219); assay: Inhibition of human recombinant COX-1 at 10 uM using arachidonic acid as substrate preincubated for 10 mins followed by substrate addition relative to control; conditions: recombinant COX-1, probe arachidonic acid
THP-1 [22] = assay: Antiinflammatory activity in LPS-stimulated human THP-1 cells assessed as suppression of COX-2 mRNA expression at 50 uM incubated for 24 hrs by ELISA relative to control; type: functional; conditions: in the assay text read “by qPCR” for “by ELISA”; summary of the method: as §6

Chain of COX-1 (Prostaglandin G/H synthase 1) (P23219 whole entry): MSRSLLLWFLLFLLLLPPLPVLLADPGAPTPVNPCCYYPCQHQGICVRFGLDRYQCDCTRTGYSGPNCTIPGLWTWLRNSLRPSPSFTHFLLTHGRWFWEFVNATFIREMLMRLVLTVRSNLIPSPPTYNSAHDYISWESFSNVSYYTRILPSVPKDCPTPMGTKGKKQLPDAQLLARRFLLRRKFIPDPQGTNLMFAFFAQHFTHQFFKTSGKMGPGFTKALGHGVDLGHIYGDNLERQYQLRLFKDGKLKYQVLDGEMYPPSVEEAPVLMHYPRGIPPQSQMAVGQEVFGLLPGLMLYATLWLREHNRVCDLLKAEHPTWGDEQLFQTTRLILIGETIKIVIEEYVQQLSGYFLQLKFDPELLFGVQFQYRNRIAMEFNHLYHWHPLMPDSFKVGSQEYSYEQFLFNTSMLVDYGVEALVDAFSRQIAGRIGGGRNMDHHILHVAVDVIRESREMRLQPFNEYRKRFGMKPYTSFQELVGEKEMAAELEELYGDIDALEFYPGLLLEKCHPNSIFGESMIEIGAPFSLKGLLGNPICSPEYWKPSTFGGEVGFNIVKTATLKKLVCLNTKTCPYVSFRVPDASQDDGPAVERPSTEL

| Compound | viability at 100 µM (MCF7 [1]) [%] | viability at 100 µM (PC-3 [2]) [%] | viability at 100 µM (HT-29 [3]) [%] | also measured |
| --- | --- | --- | --- | --- |
| CC(C)Oc1cc(NS(=O)(=O)c2ccc(F)cc2)ccc1NS(C)(=O)=O | 130 | 75.5 | 92.9 | – |
| CC(C)Oc1cc(NS(=O)(=O)c2ccc([N+](=O)[O-])cc2)ccc1NS(C)(=O)=O | 57.9 | 91.4 | 75.4 | – |
| COc1ccc(C(=O)Nc2ccc(NS(C)(=O)=O)c(OC(C)C)c2)cc1 | 153 | 65.8 | 67.9 | – |
| COc1cccc2c1C(=O)c1c(O)c3c(c(O)c1C2=O)C[C@@](O)(C(=O)CO)C[C@@H]3O[C@H]1C[C@H](N)[C@H](O)[C@H](C)O1 [DOXORUBICIN] | 14.1 | 11.8 | 21 | IC50 (PC-3 [4]): 16.9 µM; IC50 (HUVEC): 0.1 µM; IC50 (MCF7 [5]): 0.16 µM; IC50 (HT-29 [6]): 0.15 µM |
| CCOc1cc(NC(=O)c2ccccc2[N+](=O)[O-])ccc1NS(C)(=O)=O | 122 | 100 | 112 | – |
| CCOc1cc(NC(=O)c2ccc(F)cc2)ccc1NS(C)(=O)=O | 64.4 | 90 | 80.1 | – |
| COc1ccc(S(=O)(=O)Nc2ccc(NS(C)(=O)=O)c(OC(C)C)c2)cc1 | 130 | 68.6 | 102 | – |
| CCOc1cc(NC(=O)c2cccc([N+](=O)[O-])c2)ccc1NS(C)(=O)=O | 90.8 | 90.2 | 70.4 | – |
| CCOc1cc(NC(=O)c2ccc([N+](=O)[O-])cc2)ccc1NS(C)(=O)=O | 116 | 84.8 | 114 | – |
| CS(=O)(=O)Nc1ccc(NC(=O)c2ccc(C(N)=O)cc2)cc1Oc1ccccc1 | 53.1 | 88.7 | 64.4 | – |
| CS(=O)(=O)Nc1ccc(NC(=O)c2ccc(F)cc2)cc1Oc1ccccc1 | 22.2 | 24.8 | 33.1 | Activity (MCF7 [7]): Active; Activity (MCF7 [8]): Dose-Dependent Effect; inhibition (MCF7 [9]): Dose-Dependent Effect; IC50 (PC-3 [4]): > 100 µM; IC50 (HUVEC): > 200 µM; IC50 (MCF7 [5]): 11.3 µM; IC50 (HT-29 [6]): 9.24 µM; Activity (MCF7 [10]): Active |
| COc1ccc(C(=O)Nc2ccc(NS(C)(=O)=O)c(OC(C)C)c2)c([N+](=O)[O-])c1 | 63.5 | 94.2 | 111 | – |
| CCOc1cc(NS(=O)(=O)c2ccc([N+](=O)[O-])cc2)ccc1NS(C)(=O)=O | 119 | 65.7 | 118 | inhibition at 50 µM [11]: 22%; inhibition at 20 µM [12]: 39%; inhibition at 20 µM (RAW264.7 [13]): 40.7%; Activity (THP-1 [14]): 77%; inhibition at 50 µM (RAW264.7 [15]): 68%; Activity (THP-1 [16]): 60%; Activity (THP-1 [17]): 44%; inhibition at 20 µM [18]: 46%; inhibition at 50 µM [19]: 22%; inhibition [20]: 88%; inhibition at 10 µM [21]: 21%; Activity (THP-1 [22]): 47% |
| CC(C)Oc1cc(NC(=O)c2ccc(C(N)=O)cc2)ccc1NS(C)(=O)=O | 61.9 | 49.8 | 79.4 | – |
| CCOc1cc(NS(=O)(=O)c2cccc([N+](=O)[O-])c2)ccc1NS(C)(=O)=O | 127 | 75.5 | 116 | – |
| CCOc1cc(NS(=O)(=O)c2ccccc2[N+](=O)[O-])ccc1NS(C)(=O)=O | 139 | 77.9 | 133 | – |
| CC(C)Oc1cc(NC(=O)c2ccc([N+](=O)[O-])cc2)ccc1NS(C)(=O)=O | 101 | 81 | 124 | – |
